For test [1], the target named is T1, L-selectin (Homo sapiens) (UniProt P14151).
T1 sequence (whole entry): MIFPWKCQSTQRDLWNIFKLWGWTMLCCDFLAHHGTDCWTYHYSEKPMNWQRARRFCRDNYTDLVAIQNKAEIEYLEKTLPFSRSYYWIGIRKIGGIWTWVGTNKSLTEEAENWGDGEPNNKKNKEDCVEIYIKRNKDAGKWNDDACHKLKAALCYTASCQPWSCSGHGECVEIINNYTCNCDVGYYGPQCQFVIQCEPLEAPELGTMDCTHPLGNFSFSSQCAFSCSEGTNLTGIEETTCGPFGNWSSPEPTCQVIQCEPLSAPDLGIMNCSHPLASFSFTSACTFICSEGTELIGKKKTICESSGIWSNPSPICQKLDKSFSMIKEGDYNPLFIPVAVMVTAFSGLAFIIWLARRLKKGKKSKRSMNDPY
In words: Inhibition of sLex binding to L-selectin at 500 uM relative to control by glyco-ELISA assay. The gist of the method:
(§1)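 Cell-free competitive binding assay. The named selectin is immobilized on microtiter plates, and compound plus sLex-tyrosine sulfate on biotinylated polyacrylamide are added. After incubation, bound ligand is detected by streptavidin-peroxidase, OD 414 nm, with empty-plate absorbance subtracted. Wells coated only with sLex define 0%; EDTA (blocks Ca2+-dependent binding) defines 100% inhibition.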
Background: An ELISA detects its analyte on a solid surface through an enzyme-linked reagent.

In another test the test system is AEC. In words: Viability of BAEC by Roche-XTT assay relative to control. The class given is functional, Bos taurus. Further details: concentration or dose not given beside the values. The gist of the method: (§2)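 XTT assay: metabolically active cells convert yellow tetrazolium XTT to orange formazan. Untreated control viability set to 100%. Cells were BAEC or MM6 as named in each line; MM6 tested at 100 µM.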
For orientation: Tetrazolium assays rely on reduction of a dye to a coloured formazan, in cell work by metabolically active cells.

A short description of test [2]: Inhibition of MM6 cell adhesion to BAEC at 100 uM relative to control by static assay. The class given is functional. The gist of the method:
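BAEC monolayers (passage 1-3, 7 days after seeding) stimulated with 20 ng/mL TNFα for 4 or 16 h, test agent in DMSO or vehicle for 20 min at 37 °C/5% CO2. After washing, leukocytes added at 1 × 10^6 cells/mL for 30 min at 37 °C. Non-adherent cells washed off, adherent cells counted microscopically. TNFα-stimulated adhesion set to 100%. Single concentration, 100 µM.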

Test [3] deals with T2, P-selectin (Homo sapiens) (UniProt P16109).
T2 sequence (whole entry): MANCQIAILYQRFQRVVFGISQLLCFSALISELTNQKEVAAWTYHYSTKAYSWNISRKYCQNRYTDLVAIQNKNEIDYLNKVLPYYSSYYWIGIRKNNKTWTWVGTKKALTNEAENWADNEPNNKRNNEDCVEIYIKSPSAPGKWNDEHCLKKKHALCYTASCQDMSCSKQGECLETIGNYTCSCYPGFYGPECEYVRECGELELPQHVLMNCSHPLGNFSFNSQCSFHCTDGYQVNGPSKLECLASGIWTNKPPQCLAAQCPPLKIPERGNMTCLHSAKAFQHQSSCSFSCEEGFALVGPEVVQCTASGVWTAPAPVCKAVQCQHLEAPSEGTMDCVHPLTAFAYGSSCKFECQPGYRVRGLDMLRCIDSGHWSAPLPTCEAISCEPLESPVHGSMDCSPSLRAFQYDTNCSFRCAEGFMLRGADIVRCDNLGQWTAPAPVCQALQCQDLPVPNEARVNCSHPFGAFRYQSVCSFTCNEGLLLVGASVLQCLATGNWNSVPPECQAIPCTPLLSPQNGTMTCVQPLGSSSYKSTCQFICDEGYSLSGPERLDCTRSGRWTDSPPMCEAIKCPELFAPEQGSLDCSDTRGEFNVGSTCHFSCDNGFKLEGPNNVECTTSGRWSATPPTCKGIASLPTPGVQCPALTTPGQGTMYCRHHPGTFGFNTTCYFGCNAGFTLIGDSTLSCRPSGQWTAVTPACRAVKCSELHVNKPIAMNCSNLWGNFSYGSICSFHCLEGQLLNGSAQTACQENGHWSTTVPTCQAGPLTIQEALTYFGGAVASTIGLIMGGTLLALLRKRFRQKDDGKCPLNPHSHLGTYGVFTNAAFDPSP
The test is described as follows: Inhibition of sLex binding to P-selectin at 500 uM relative to control by glyco-ELISA assay. The gist of the method: as §1

A short description of test [4]: Viability in ATP-lite assay relative to control. The class given is functional. Further details: concentration or dose not given beside the values.
The target of test [5] is T3, E-selectin (Homo sapiens) (UniProt P16581).
T3 sequence (whole entry): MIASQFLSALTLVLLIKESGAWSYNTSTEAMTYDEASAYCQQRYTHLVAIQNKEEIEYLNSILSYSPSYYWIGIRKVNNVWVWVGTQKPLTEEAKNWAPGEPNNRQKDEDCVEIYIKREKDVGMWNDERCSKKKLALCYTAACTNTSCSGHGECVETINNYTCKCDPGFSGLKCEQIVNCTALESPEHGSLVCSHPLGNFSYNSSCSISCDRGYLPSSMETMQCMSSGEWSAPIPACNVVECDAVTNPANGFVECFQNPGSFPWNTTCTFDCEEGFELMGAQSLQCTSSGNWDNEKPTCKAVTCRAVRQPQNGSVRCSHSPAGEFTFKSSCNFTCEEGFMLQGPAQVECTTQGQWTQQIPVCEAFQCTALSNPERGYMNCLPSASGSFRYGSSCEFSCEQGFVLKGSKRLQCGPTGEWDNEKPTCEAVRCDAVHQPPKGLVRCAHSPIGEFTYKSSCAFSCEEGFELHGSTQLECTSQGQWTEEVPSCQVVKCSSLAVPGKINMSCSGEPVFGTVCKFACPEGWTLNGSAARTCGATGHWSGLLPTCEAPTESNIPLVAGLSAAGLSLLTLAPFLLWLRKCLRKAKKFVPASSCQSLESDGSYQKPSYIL
The test is described as follows: Inhibition of sLex binding to E-selectin at 100 uM relative to control by glyco-ELISA assay. In a few lines:
as §1

The subject of another test is MONO-MAC-6. In words: Viability of MM6 cells at 100 uM by Roche-XTT assay relative to control. The class given is functional, Homo sapiens. In a few lines:
as §2

In test [6] the target is T3, E-selectin (Homo sapiens). The test is described as follows: Inhibition of sLex binding to E-selectin at 500 uM relative to control by glyco-ELISA assay. The gist of the method: as §1
In the next test the test system is Mus musculus. In words: Reduction in proteose peptone-induced PMN extravasation in C57BL/J mouse peritonitis model at 100 mg/kg. The class given is functional, organism-based. Further details: dose 100 mg/kg.

Calls of active or inactive are those of the source. No cut-off for these calls is given here.

By inhibition is commonly meant the drop in the measured response relative to a control, in per cent. With `CCCCCCCCCCOc1cc(OCCCCCCCCCC)cc(OCCCCCC(=O)N(Cc2ccc(C(=O)O)cc2)c2ccc(C(=O)O)cc2)c1`, the results for the inhibition in test [1] and in test [3] were 50% and 49%, respectively. The compound also displayed an Activity in the test with AEC of 36%. In addition, the inhibition at 100 µM in test [2] came out at 56%.

In the case of `CCCCCCCCCCOc1cccc(OCCCCCC(=O)N(Cc2ccc(C(=O)OC)cc2)c2cccc(C(=O)OC)c2)c1`, the inhibition worked out at 86% in test [1], 18% in [5] and 79% in [3]. The figures for the Activity (in the test with AEC; in [4]; in the test on MONO-MAC-6) were 99%, 62% and 98%, respectively. Besides, the inhibition at 100 µM in [2] was found to be 45%.

For the compound `CCCCCCCCCCOc1cccc(OCCCCCC(=O)N(Cc2ccc(C(=O)OC)cc2)c2ccc(C(=O)OC)cc2)c1`, the inhibition in [1] turned out to be 75%; in test [5], 65%; in [3] it was 78%. In addition, the inhibition at 100 µM in test [2] is 26%. Moreover, the results for the Activity (in test [4]; in the test on MONO-MAC-6) were 68% and 80%, respectively.

`CCCCCCCCCCOc1cc(OCCCCCCCCCC)cc(OCCCCCC(=O)N(c2ccc(C(=O)OC)cc2)c2ccc(C(=O)OC)cc2)c1`: the inhibition came to 16% in [1], 5% in [6] and 16% in test [3]. Besides, the inhibition at 100 µM in [2] amounted to 10%.

Consider `O=C(O)c1ccc(N(C(=O)CCCCCBr)c2cccc(C(=O)O)c2)cc1`, for which the inhibition came out at 5% in test [1] and 19% in test [3]. In the test on AEC, this compound yielded an Activity of 75%. For the same compound, the inhibition at 100 µM in [2] worked out at 2%.

In the case of `CCCCCCCCCCOc1cc(OCCCCCCCCCC)cc(OCCCCCCN(Cc2ccc(C(=O)OC)cc2)c2ccc(C(=O)OC)cc2)c1`, the Activity turned out to be 111% in the test with AEC and 5% in the test with MONO-MAC-6. Further, the inhibition at 100 µM in test [2] came out at 61%.

Turning to `O=C(O)c1ccc(N(C(=O)CCCCCBr)c2ccc(C(=O)O)cc2)cc1`, the figures for the inhibition in [1], in [5] and in test [3] were 6%, 5% and 12%, respectively. Also, in [2], the inhibition at 100 µM is 4%.

Consider `CCCCCCCCCCOc1cc(OCCCCCCCCCC)cc(OCCCCCC(=O)N(Cc2ccc(C(=O)O)cc2)c2cccc(C(=O)O)c2)c1`, for which the inhibition came out at 92% in [1], 43% in [5] and 95% in test [3]. Besides, the Activity in the test on AEC worked out at 46%; in [4], 0%; in the test with MONO-MAC-6, 11%. The inhibition at 100 µM in test [2] is 82%.

Consider `CCCCCCCCCCOc1cc(OCCCCCCCCCC)cc(OCCCCCC(=O)N(c2ccc(C(=O)O)cc2)c2cccc(C(=O)O)c2)c1`, for which the inhibition was found to be 53% in test [1] and 58% in [3].

Turning to `CCCCCCCCCCOc1cc(OCCCCCCCCCC)cc(OCCCCCC(=O)N(c2ccc(C(=O)OC)cc2)c2ccc(C(=O)OC)c(C(=O)OC)c2)c1`, the inhibition worked out at 95% in test [1], 73% in [6] and 90% in [3]. Also, the values for the Activity (in the test on AEC; in test [4]; with MONO-MAC-6) were 90%, 58% and 50%, respectively. Besides, the inhibition at 100 µM in test [2] was found to be 115%.

Take `CCCCCCCCCCOc1cc(OCCCCCCCCCC)cc(OCCCCCCON=C(c2ccc(C(=O)O)cc2)c2ccc(C(=O)O)cc2)c1`: the inhibition stood at 6% in test [1] and 2% in test [3]. The Activity in the test with AEC was 110%; in the test with MONO-MAC-6 it was 84%. Moreover, the inhibition at 100 µM in test [2] came out at 90%.

`CCCCCCCCCCOc1cc(OCCCCCCCCCC)cc(OCCCCCC(=O)N(Cc2ccc(C(=O)OC)cc2)c2ccc(C(=O)OC)cc2)c1`: the values for the inhibition in test [1] and in [3] were 26% and 27%, respectively. Moreover, the inhibition at 100 µM in test [2] was determined as 26%.

Consider `CCCCCCCCCCOc1cccc(OCCCCCC(=O)N(Cc2ccc(C(=O)O)cc2)c2cccc(C(=O)O)c2)c1`, for which the inhibition amounted to 103% in [1], 42% in [5] and 103% in test [3]. Besides, the figures for the Activity (in the test on AEC; in test [4]; in the test on MONO-MAC-6) were 20%, 4% and 101%, respectively. The inhibition at 100 µM in test [2] was 70%.

As to `CCCCCCCCCCOc1cccc(OCCCCCC(=O)N(Cc2ccc(C(=O)O)cc2)c2ccc(C(=O)O)cc2)c1`, in the test with AEC, the Activity is 100%. The inhibition at 100 µM in test [2] worked out at 93%.

Take `CCCCCCCCCCOc1cc(OCCCCCCCCCC)cc(OCCCCCCN(Cc2ccc(C(=O)O)cc2)c2ccc(C(=O)O)cc2)c1`: the inhibition at 100 µM in [2] stood at 100%. In addition, the Activity with MONO-MAC-6 was 10%.

Turning to `CC(=O)N[C@H]1[C@H]([C@H](O)[C@H](O)CO)O[C@@](O[C@H]2[C@@H](O)[C@@H](CO)O[C@@H](O[C@@H]([C@H](O[C@@H]3O[C@@H](C)[C@@H](O)[C@@H](O)[C@@H]3O)[C@H](C=O)NC(C)=O)[C@H](O)CO)[C@@H]2O)(C(=O)O)C[C@@H]1O` [SIALYL LEWIS X], the inhibition at 100 µM in [2] amounted to 41%. For the same compound, the result with Mus musculus was inactive.

`CCCCCCCCCCOc1cc(OCCCCCCCCCC)cc(OCCCCCCON=C(c2ccc(Cl)cc2)c2ccc(Cl)cc2)c1`: the inhibition in [1] was 5%; in test [5], 2%; in test [3], 2%. Besides, in test [2], the inhibition at 100 µM is 24%.

In the case of `CCCCCCCCCCOc1cc(OCCCCCCCCCC)cc(OCCCCCCO/N=C(/c2ccc(C(=O)O)cc2)c2cccc(C(=O)O)c2)c1`, the values for the inhibition in [1] and in test [3] were 50% and 34%, respectively. Also, the inhibition at 100 µM in [2] was found to be 100%.

These data come from ChEMBL document CHEMBL1137388, “A novel class of potent nonglycosidic and nonpeptidic pan-selectin inhibitors” (2006).
